Test results as given in ChEMBL document CHEMBL5030505, “Assessment of NR4A Ligands That Directly Bind and Modulate the Orphan Nuclear Receptor Nurr1” (J Med Chem, 2020).
Calls of active or inactive are those of the source. The rule behind the calls is not given here.

Key:
Assay type in all cases: cell-based
SK-N-BE(2) = assay: Cytotoxicity in human SKNBE2 cells assessed as reduction in cell viability at 12.5 to 50 uM incubated for 18 hrs by Cell Titer-Glo assay; conditions: dose 12.5-50 µM
Procedure, shortened: (§1)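 Cells seeded at 1.5 million per 10-cm dish. Next day they were replated at 10,000 cells/well and rested 4 h. Ligand or vehicle (water, ethanol or DMSO, by ligand) was added in dose-response format in quadruplicate. After 18 h, viability was read by CellTiter-Glo luminescence. Data are mean ± s.e.m., generally representative of 2 independent experiments. One-way ANOVA versus vehicle.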

PC-12 [1] = assay: Cytotoxicity in rat PC-12 cells assessed as reduction in cell viability at 12.5 to 50 uM incubated for 18 hrs by Cell Titer-Glo assay; conditions: pc-12, 18 h, dose 12.5-50 µM; procedure, shortened: as §1
HEK-293T = assay: Cytotoxicity in human HEK293T cells assessed as reduction in cell viability at 12.5 to 50 uM incubated for 18 hrs by Cell Titer-Glo assay; conditions: dose 12.5-50 µM; procedure, shortened: as §1
SKNBE2 = assay: Modulation of Gal4-fused VP16 expressed in SKNBE(2) cells co-transfected with UAS repoter gene assessed as decrease in luciferase activity at 12.5 to 50 uM incubated for 18 hrs by luciferase reporter gene assay; conditions: Human alphaherpesvirus 2, filed as modulator, dose 12.5-50 µM
Procedure, shortened: (§2)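 Cells in 10-cm dishes were transfected with Gal4-VP16 expression plasmid (2 μg) plus 5xUAS-luciferase reporter (2 μg) for 18 h. They were replated at 10,000 cells/well for 4 h, then given ligand or vehicle (water, ethanol or DMSO) in quadruplicate for 18 h. Luciferase was read with Britelite Plus. Fold change is versus vehicle-treated cells, with one-way ANOVA versus vehicle.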

PC-12 [2] = assay: Modulation of Gal4-fused VP16 expressed in PC12 cells co-transfected with UAS repoter gene assessed as decrease in luciferase activity at 12.5 to 50 uM incubated for 18 hrs by luciferase reporter gene assay; conditions: Human alphaherpesvirus 2, filed as modulator, dose 12.5-50 µM; procedure, shortened: as §2
[3] = molecular target: Nuclear receptor subfamily 4 group A member 2 (Homo sapiens) (UniProt P43354); assay: Modulation of full length human Nurr1 expressed in SKNBE(2) cells co-transfected with RXRalpha and luciferase reporter plasmid harboring NurRE response element assessed as decrease in luciferase activity at 12.5 to 50 uM incubated for 18 hrs by luciferase reporter gene assay; conditions: SKNBE2, filed as modulator, dose 12.5-50 µM
Procedure, shortened: (§3)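 SK-N-BE(2)-C cells were kept in 1:1 EMEM/F12 with 10% FBS at 37°C and 5% CO2. They were cotransfected with full-length Nurr1 (1 μg), full-length RXRα (1 μg) and 3xNBRE- or 3xNurRE-luc reporter (6 μg) for 18 h, replated at 10,000 cells/well for 4 h, and then treated with ligand or vehicle in quadruplicate for 18 h. The readout was luciferase luminescence as fold over vehicle, reported as mean ± s.e.m. (n=4) from 2 independent experiments, one-way ANOVA.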

[4] = molecular target: Nuclear receptor subfamily 4 group A member 2 (Homo sapiens) (UniProt P43354); assay: Modulation of full length human Nurr1 expressed in SKNBE(2) cells co-transfected with RXRalpha and luciferase reporter plasmid harboring NBRE response element assessed as increase in luciferase activity at 12.5 to 50 uM incubated for 18 hrs by luciferase reporter gene assay; conditions: SKNBE2, filed as modulator, dose 12.5-50 µM; procedure, shortened: as §3
[5] = molecular target: Nuclear receptor subfamily 4 group A member 2 (Homo sapiens) (UniProt P43354); assay: Modulation of full length human Nurr1 expressed in SKNBE(2) cells co-transfected with RXRalpha and luciferase reporter plasmid harboring NBRE response element assessed as decrease in luciferase activity at 12.5 to 50 uM incubated for 18 hrs by luciferase reporter gene assay; conditions: SKNBE2, filed as modulator, dose 12.5-50 µM; procedure, shortened: as §3
[6] = molecular target: Nuclear receptor subfamily 4 group A member 2 (Homo sapiens) (UniProt P43354); assay: Modulation of full length human Nurr1 expressed in PC12 cells co-transfected with RXRalpha and luciferase reporter plasmid harboring NurRE response element at 12.5 to 50 uM incubated for 18 hrs by luciferase reporter gene assay; conditions: PC-12, dose 12.5-50 µM
Procedure, shortened: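 PC12 cells were grown at 37°C and 5% CO2 in […] medium with 15% horse serum and 2.5% FBS. They were transfected with full-length Nurr1 (1 μg) plus full-length RXRα (1 μg) and 3xNBRE- or 3xNurRE-luciferase reporter (6 μg) for 18 h, then replated at 10,000 cells/well for 4 h. Ligand or vehicle (water, ethanol or DMSO) was added in quadruplicate for 18 h. Luminescence was read as fold change over vehicle. Results are mean ± s.e.m., n=4, from 2 independent experiments, analysed by one-way ANOVA against vehicle.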

HEK293T = assay: Modulation of Gal4-fused VP16 expressed in HEK293T cells co-transfected with UAS repoter gene assessed as decrease in luciferase activity at 12.5 to 50 uM incubated for 18 hrs by luciferase reporter gene assay; conditions: Human alphaherpesvirus 2, filed as modulator, dose 12.5-50 µM; procedure, shortened: as §2
[7] = molecular target: Nuclear receptor subfamily 4 group A member 2 (Homo sapiens) (UniProt P43354); assay: Modulation of full length human Nurr1 expressed in HEK293T cells co-transfected with RXRalpha and luciferase reporter plasmid harboring NBRE response element assessed as increase in luciferase activity at 12.5 to 50 uM incubated for 18 hrs by luciferase reporter gene assay; conditions: filed as modulator, dose 12.5-50 µM
Procedure, shortened: (§4)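 Full-length Nurr1 plasmid, alone (2 μg) or 1 μg plus full-length RXRα (1 μg), cotransfected with 3xNBRE- or 3xNurRE-luciferase reporter (6 μg) using Lipofectamine 2000, 18 h. Cells replated at 10,000/well for 4 h. Four ligand concentrations, or vehicle (water, ethanol or DMSO), added in quadruplicate for 18 h. Luciferase read. Fold change vs vehicle, mean ± s.e.m., one-way ANOVA vs vehicle.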

[8] = molecular target: Nuclear receptor subfamily 4 group A member 2 (Homo sapiens) (UniProt P43354); assay: Modulation of full length human Nurr1 expressed in HEK293T cells co-transfected with RXRalpha and luciferase reporter plasmid harboring NurRE response element assessed as decrease in luciferase activity at 12.5 to 50 uM incubated for 18 hrs by luciferase reporter gene assay; conditions: filed as modulator, dose 12.5-50 µM; procedure, shortened: as §4
[9] = molecular target: Nuclear receptor subfamily 4 group A member 2 (Homo sapiens) (UniProt P43354); assay: Modulation of full length human Nurr1 expressed in HEK293T cells co-transfected with RXRalpha and luciferase reporter plasmid harboring NBRE response element assessed as decrease in luciferase activity at 12.5 to 50 uM incubated for 18 hrs by luciferase reporter gene assay; conditions: filed as modulator, dose 12.5-50 µM; procedure, shortened: as §4
[10] = molecular target: Nuclear receptor subfamily 4 group A member 2 (Homo sapiens) (UniProt P43354); assay: Modulation of full length human Nurr1 expressed in SKNBE(2) cells co-transfected with luciferase reporter plasmid harboring NurRE response element assessed as decrease in luciferase activity at 12.5 to 50 uM incubated for 18 hrs by luciferase reporter gene assay; conditions: SKNBE2, filed as modulator, dose 12.5-50 µM
[11] = molecular target: Nuclear receptor subfamily 4 group A member 2 (Homo sapiens) (UniProt P43354); assay: Modulation of full length human Nurr1 expressed in SKNBE(2) cells co-transfected with luciferase reporter plasmid harboring NBRE response element assessed as decrease in luciferase activity at 12.5 to 50 uM incubated for 18 hrs by luciferase reporter gene assay; conditions: SKNBE2, filed as modulator, dose 12.5-50 µM
Procedure, shortened: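 Transfection of SK-N-BE(2)-C cells (1:1 EMEM/F12, 10% FBS, 37°C, 5% CO2) used full-length Nurr1 alone (2 μg, no RXRα) with 3xNBRE- or 3xNurRE-luciferase reporter (6 μg) for 18 h. Cells were replated at 10,000/well for 4 h, then exposed to ligand or vehicle in quadruplicate for 18 h. Luminescence was expressed as fold over vehicle, as mean ± s.e.m. (n=4) from 2 independent experiments, one-way ANOVA against vehicle.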

[12] = molecular target: Nuclear receptor subfamily 4 group A member 2 (Homo sapiens) (UniProt P43354); assay: Modulation of full length human Nurr1 expressed in PC12 cells co-transfected with luciferase reporter plasmid harboring NurRE response element at 12.5 to 50 uM incubated for 18 hrs by luciferase reporter gene assay; conditions: PC-12, dose 12.5-50 µM
Procedure, shortened: (§5)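 Here PC12 cells (FK-12 medium, 15% horse serum, 2.5% FBS, 37°C, 5% CO2) received full-length Nurr1 (2 μg) without RXRα, plus 3xNBRE- or 3xNurRE-luciferase reporter (6 μg), for 18 h. Cells were replated at 10,000/well for 4 h, then treated with ligand or vehicle in quadruplicate for 18 h. Luciferase luminescence was normalized to vehicle-treated cells. Results are mean ± s.e.m. (n=4) from 2 independent experiments, with one-way ANOVA against vehicle.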

[13] = molecular target: Nuclear receptor subfamily 4 group A member 2 (Homo sapiens) (UniProt P43354); assay: Modulation of full length human Nurr1 expressed in PC12 cells co-transfected with luciferase reporter plasmid harboring NBRE response element at 12.5 to 50 uM incubated for 18 hrs by luciferase reporter gene assay; conditions: PC-12, dose 12.5-50 µM; procedure, shortened: as §5
[14] = molecular target: Nuclear receptor subfamily 4 group A member 2 (Homo sapiens) (UniProt P43354); assay: Modulation of full length human Nurr1 expressed in HEK293T cells co-transfected with luciferase reporter plasmid harboring NurRE response element assessed as decrease in luciferase activity at 12.5 to 50 uM incubated for 18 hrs by luciferase reporter gene assay; conditions: filed as modulator, dose 12.5-50 µM; procedure, shortened: as §4
[15] = molecular target: Nuclear receptor subfamily 4 group A member 2 (Homo sapiens) (UniProt P43354); assay: Modulation of full length human Nurr1 expressed in HEK293T cells co-transfected with luciferase reporter plasmid harboring NBRE response element assessed as decrease in luciferase activity at 12.5 to 50 uM incubated for 18 hrs by luciferase reporter gene assay; conditions: filed as modulator, dose 12.5-50 µM; procedure, shortened: as §4

Nuclear receptor subfamily 4 group A member 2 (Homo sapiens), sequence (P43354 whole entry): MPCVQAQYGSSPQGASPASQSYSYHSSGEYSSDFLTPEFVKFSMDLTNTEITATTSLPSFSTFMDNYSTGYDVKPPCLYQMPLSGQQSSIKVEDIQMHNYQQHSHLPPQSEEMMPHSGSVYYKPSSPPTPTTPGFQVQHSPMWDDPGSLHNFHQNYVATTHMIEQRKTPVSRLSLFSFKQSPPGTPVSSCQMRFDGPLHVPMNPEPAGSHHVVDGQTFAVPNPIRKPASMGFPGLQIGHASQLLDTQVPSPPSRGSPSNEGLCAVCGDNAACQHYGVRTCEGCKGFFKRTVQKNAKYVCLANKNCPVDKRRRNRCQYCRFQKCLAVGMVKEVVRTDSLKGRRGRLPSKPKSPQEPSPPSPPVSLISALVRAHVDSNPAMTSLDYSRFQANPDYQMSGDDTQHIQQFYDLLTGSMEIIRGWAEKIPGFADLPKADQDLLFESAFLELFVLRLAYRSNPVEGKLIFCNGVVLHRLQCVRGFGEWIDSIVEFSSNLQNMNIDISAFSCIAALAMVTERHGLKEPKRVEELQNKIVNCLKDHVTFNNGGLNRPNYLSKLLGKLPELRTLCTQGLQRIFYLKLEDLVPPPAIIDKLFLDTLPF

Activity [3]: Active
Activity [4]: Active
Activity [5]: Active
Activity [6]: inactive
Activity [7]: Active
Activity [8]: Active
Activity [9]: Active
Activity [10]: Active
Activity [11]: Active
Activity [12]: inactive
Activity [13]: inactive
Activity [14]: Active
Activity [15]: Active
SMILES: Clc1ccc(C(c2c[nH]c3ccccc23)c2c[nH]c3ccccc23)cc1
Activity (SK-N-BE(2)): Toxic
Activity (PC-12 [1]): Toxic
Activity (HEK-293T): Toxic
Activity (SKNBE2): Active
Activity (PC-12 [2]): Active
Activity (HEK293T): Active
